Consider 39 molecules from ChEMBL document CHEMBL1158601, “Discovery of a novel series of CXCR3 antagonists” (Bioorg Med Chem Lett, 2010).

Data set [1] in a line: Intrinsic clearance in rat liver microsomes assessed per mg of protein. It is filed as ADME, Microsome. The essentials: (§1)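 Intrinsic clearance from stability in human and rat liver microsomes, expressed as µL/min/mg protein.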
The nature of data set [2]: Intrinsic clearance in human liver microsomes assessed per mg of protein. It is filed as ADME, Microsome. The procedure, abridged: as §1
Background: Liver microsomes are a subcellular fraction often used to study metabolism.

Data set [3] is described as follows: Aqueous solubility at pH 7.4. It is filed as physicochemical. The note with it: buffer. The essentials: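 Aqueous solubility measured at pH 7.4.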
Data set [4] has as its target T1, C-X-C chemokine receptor type 5 (Homo sapiens) (UniProt P32302).
T1 sequence (whole entry): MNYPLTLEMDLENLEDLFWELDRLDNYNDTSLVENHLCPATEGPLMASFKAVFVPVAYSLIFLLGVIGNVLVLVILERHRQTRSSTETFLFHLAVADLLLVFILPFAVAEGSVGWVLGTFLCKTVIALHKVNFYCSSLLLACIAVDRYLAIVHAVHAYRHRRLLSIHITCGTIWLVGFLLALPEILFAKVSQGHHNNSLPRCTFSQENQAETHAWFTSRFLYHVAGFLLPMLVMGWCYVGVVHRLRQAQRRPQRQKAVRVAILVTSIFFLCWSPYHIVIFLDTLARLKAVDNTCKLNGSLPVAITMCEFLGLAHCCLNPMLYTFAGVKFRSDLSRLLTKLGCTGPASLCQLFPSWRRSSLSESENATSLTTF
Description: Antagonist activity at human CXCR5 expressed in mouse L1.2 cells assessed as inhibition of CXCL13-induced chemotaxis up to 10 uM after 4 hrs. In kind it is functional, cell-based. The essentials: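 Counter-screen chemotaxis: CXCR5-overexpressing L1.2 cells stimulated with CXCL13, test compounds up to 10 µM.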

Data set [5] deals with T2, C-X-C chemokine receptor type 3 (Homo sapiens, UniProt P49682).
T2 sequence (P49682 whole entry): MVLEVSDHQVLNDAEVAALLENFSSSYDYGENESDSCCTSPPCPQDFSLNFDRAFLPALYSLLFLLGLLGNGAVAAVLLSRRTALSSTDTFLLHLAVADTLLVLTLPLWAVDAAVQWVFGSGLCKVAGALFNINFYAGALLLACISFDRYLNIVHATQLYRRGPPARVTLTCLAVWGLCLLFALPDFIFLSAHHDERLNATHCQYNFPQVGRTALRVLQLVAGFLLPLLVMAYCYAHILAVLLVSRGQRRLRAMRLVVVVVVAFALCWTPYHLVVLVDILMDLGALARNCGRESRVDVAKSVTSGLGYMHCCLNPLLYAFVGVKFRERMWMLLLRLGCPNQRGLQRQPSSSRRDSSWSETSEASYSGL
Description: Displacement of labeled IP10 from CXCR3.

The nature of data set [6]: Chemical stability at pH 1. It is filed as physicochemical. The settings on record: buffer.
The target of data set [7] is T3, C-X-C chemokine receptor type 3 (Homo sapiens) (UniProt P49682).
T3 sequence (whole entry): T2 sequence (P49682 whole entry)
Description: Antagonist activity at human CXCR3 expressed in mouse L1.2 cells assessed as inhibition of ITAC-induced chemotaxis after 4 hrs. It is filed as functional, cell-based.

The target in data set [8] is T2, C-X-C chemokine receptor type 3. Description: Displacement of labeled ITAC from CXCR3.
The nature of data set [9]: Lipophilicity, log P of the compound. The note with it: octanol/water. In kind it is physicochemical.
Data set [10] can be described thus: Apparent permeability across human Caco-2 cells. It is filed as ADME, cell-based. Background: Passage across Caco-2 layers is used to estimate intestinal permeability.
The target in data set [11] is T3, C-X-C chemokine receptor type 3 (Homo sapiens). Description: Antagonist activity at CXCR3 assessed as inhibition of IP10-induced GTPgammaS binding. In kind it is functional. (In general: GTPγS is a poorly hydrolysed GTP analogue; its binding reports G protein activation.)
Data set [12] shares this target. Description: Antagonist activity at CXCR3 assessed as inhibition of ITAC-induced GTPgammaS binding. It is filed as functional.
A short description of data set [13]: Nephelometric kinetic solubility in PBS. In kind it is physicochemical.

SMILES strings stand for the structures. In brackets after ≈: the same amount, converted by molar mass. Activity calls are given as the source filed them. The rule behind the calls is not given here. Some results are limits rather than exact numbers.

`O=C(NC[C@@H]1CCCO1)c1ccc(CN(Cc2ccccc2)S(=O)(=O)c2ccc(Cl)cc2)cc1`: the microsomal CLint (commonly a measure of how fast metabolising enzymes remove a compound, apart from limits set by blood flow) in [1] stood at 1700 µL/min/mg; in data set [2], 490 µL/min/mg. The solubility (usually the concentration that dissolves in the medium under given conditions) in [3] is below 10 µM. Also, in [4], the outcome was inactive.

In data set [3], `O=S(=O)(c1ccc(Cl)cc1)N(CCc1cc2ccccc2cn1)Cc1ccc(-c2nnn[nH]2)cc1` registered a solubility above 100 µM. In addition, in [4], the result was inactive.

In [3], `O=C(NCC1CC1)c1ccc(CN(Cc2ccccc2)S(=O)(=O)c2ccc(Cl)cc2)cc1` yielded a solubility below 10 µM. The result in [4] was inactive.

Consider `O=C(NCC1CC1)c1ccc(CN(Cc2ccccc2F)S(=O)(=O)c2ccc(Cl)cc2)cc1`, for which, in [3], the solubility was below 10 µM. In addition, in data set [4], the outcome was inactive.

In data set [3], `N#Cc1ccc(S(=O)(=O)N(Cc2ccc(C(=O)NCC3CC3)cc2)Cc2ccccn2)cc1` gave a solubility below 10 µM. Moreover, the result in data set [4] was inactive.

For the molecule `O=S(=O)(c1ccc(Cl)cc1)N(Cc1ccc(-c2nnn[nH]2)c(F)c1)Cc1ccccn1`, the solubility in [3] was above 100 µM. For the same molecule, the result in data set [4] was inactive.

Regarding `N#Cc1ccc(S(=O)(=O)N(Cc2ccc(-c3nnn[nH]3)cc2)Cc2ccccn2)cc1`, the solubility in data set [3] is above 100 µM. Further, the outcome in data set [4] was inactive.

`O=S(=O)(c1ccc(Cl)cc1)N(Cc1ccc(F)cc1)Cc1ccc(-c2nnn[nH]2)cc1` displayed a solubility in [3] above 100 µM. For the same molecule, the result in [4] was inactive.

`O=C(O)c1ccc(CN(Cc2ccccc2F)S(=O)(=O)c2ccc(Cl)cc2)cc1F` yielded a microsomal CLint in data set [1] below 10 µL/min/mg. Also, the outcome in data set [4] was inactive.

`COc1ccc(S(=O)(=O)N(Cc2ccc(C(=O)NCC3CC3)cc2)Cc2cccnc2)cc1` displayed a solubility in data set [3] below 10 µM. Further, the outcome in [4] was inactive.

Turning to `N#Cc1ccc(S(=O)(=O)N(Cc2ccc(C(=O)O)c(F)c2)Cc2ccccn2)cc1`, the outcome in data set [4] was inactive.

For the molecule `O=C(NCc1cccc(Cl)c1)c1ccc(CN(Cc2ccccc2)S(=O)(=O)c2ccc(Cl)cc2)cc1`, in [3], the solubility was below 10 µM. For the same molecule, the result in [4] was inactive.

`O=C(NCCc1cccc([N+](=O)[O-])c1)c1ccc(CN(Cc2ccccc2)S(=O)(=O)c2ccc(Cl)cc2)cc1`: the solubility in [3] is below 10 µM. Besides, the outcome in [4] was inactive.

Regarding `O=S(=O)(c1ccc(Cl)cc1)N(Cc1ccc(-c2nnn[nH]2)cc1)Cc1cccc(Cl)c1`, the solubility in data set [3] is above 100 µM. Moreover, the outcome in data set [4] was inactive.

Turning to `O=C(NCC1CC1)c1ccc(CN(Cc2ccccn2)S(=O)(=O)c2ccc(Cl)cc2)cc1`, the microsomal CLint in data set [1] was determined as 538 µL/min/mg; in data set [2], 265 µL/min/mg. The solubility in data set [3] was below 10 µM. Besides, the result in data set [4] was inactive.

Regarding `O=C(O)c1ccc(CN(Cc2ccccn2)S(=O)(=O)c2ccc(Cl)cc2)cc1F`, the outcome in data set [4] was inactive.

As for `CCOc1ccc(S(=O)(=O)N(Cc2ccccc2)Cc2ccc(C(=O)NCC3CC3)cc2)cc1`, in data set [3], the solubility is below 10 µM. In addition, in data set [4], the outcome was inactive.

In the case of `COc1ccc(S(=O)(=O)N(Cc2ccccc2)Cc2ccc(C(=O)NCC3CC3)cc2)cc1`, the solubility in data set [3] was below 10 µM. The result in data set [4] was inactive.

In the case of `O=S(=O)(c1ccc(Cl)cc1)N(Cc1ccc(-c2nnn[nH]2)c(F)c1)Cc1ccccc1F`, the results for the intrinsic metabolic clearance (microsomal CLint) in data set [1] and in data set [2] were 71 µL/min/mg and below 10 µL/min/mg, respectively. In [3], this molecule displayed a solubility above 100 µM. The outcome in data set [4] was inactive.

Take `O=C(NCc1cccc(Cl)c1)c1ccc(CN(Cc2ccccn2)S(=O)(=O)c2ccc(Cl)cc2)cc1`: the microsomal CLint in data set [1] was 1190 µL/min/mg; in [2], 583 µL/min/mg. In addition, in [3], the solubility is below 10 µM. Moreover, in data set [4], the result was inactive.

`O=C(NCC1CC1)c1ccc(CN(Cc2cccc(Cl)c2)S(=O)(=O)c2ccc(Cl)cc2)cc1` came in with a solubility in data set [3] below 10 µM. For the same molecule, the outcome in [4] was inactive.

Take `O=C(NCc1cccs1)c1ccc(CN(Cc2ccccc2)S(=O)(=O)c2ccc(Cl)cc2)cc1`: the solubility in [3] was below 10 µM. Further, in data set [4], the outcome was inactive.

With `O=C(O)c1ccc(CN(Cc2ccccc2)S(=O)(=O)c2ccc(Cl)cc2)cc1`, the figures for the microsomal CLint in data set [1] and in [2] were 20 µL/min/mg and below 10 µL/min/mg, respectively. In addition, the outcome in [4] was inactive.

Molecule `O=S(=O)(c1ccc(Cl)cc1)N(Cc1ccc(Cl)cc1)Cc1ccc(-c2nnn[nH]2)cc1` came in with a solubility in data set [3] above 100 µM. Also, in [4], the result was inactive.

In the case of `O=S(=O)(c1ccc(Cl)cc1)N(Cc1ccc(-c2nnc(O)o2)cc1)Cc1ccccn1`, the result in [4] was inactive.

Consider `N#Cc1ccc(S(=O)(=O)N(Cc2ccc(C(=O)NC3(c4ccccc4)CC3)cc2)Cc2ccccn2)cc1`, for which the microsomal CLint in data set [1] was 474 µL/min/mg; in data set [2], 435 µL/min/mg. In data set [3], this molecule showed a solubility below 10 µM. Also, the result in [4] was inactive.

As to `CC(=O)Nc1cccc(/C(C)=N\NC(=O)c2ccc(CN(Cc3ccccc3)S(=O)(=O)c3ccc(Cl)cc3)cc2)c1`, the Ki (in general, a dissociation constant, usually derived from enzyme kinetics or from competition with a known ligand) in data set [5] amounted to 348 nM; in [8], 211 nM. Also, the Stability result in data set [6] is on record as “Unstable”. Further, the microsomal CLint is 219 µL/min/mg in data set [1] and 92 µL/min/mg in data set [2]. The Activity was found to be 1810 nM in [7], 99 nM in data set [11] and 128 nM in [12]. Further, the logP (commonly the decadic logarithm of the partition coefficient of the neutral form, usually between octanol and water) in data set [9] was 4.8. For the same molecule, in data set [10], the Papp (as a rule, a coefficient for how fast a substance crosses the barrier) is 0.1 ×10⁻⁶ cm/s. Besides, the kinetic solubility (usually solubility judged after dilution from a stock solution rather than from solid) in data set [13] turned out to be 11.9 µM (≈ 7.01 µg/mL).

Regarding `O=S(=O)(c1ccc(Cl)cc1)N(Cc1ccc(-c2nnn[nH]2)cc1)Cc1ccccn1`, the microsomal CLint in data set [1] is 25 µL/min/mg; in [2] it was below 10 µL/min/mg. This molecule gave a solubility in data set [3] above 100 µM. In addition, the outcome in [4] was inactive.

As for `COc1cccc(CN(Cc2ccc(-c3nnn[nH]3)cc2)S(=O)(=O)c2ccc(Cl)cc2)c1`, in [3], the solubility is above 100 µM. Moreover, the outcome in data set [4] was inactive.

With `COc1ccc(S(=O)(=O)N(Cc2ccccc2)Cc2ccc(C(=O)O)cc2)cc1`, the outcome in data set [4] was inactive.

In [3], `CCOc1ccc(S(=O)(=O)N(Cc2ccc(-c3nnn[nH]3)cc2)Cc2ccccn2)cc1` came in with a solubility above 100 µM. The result in data set [4] was inactive.

Turning to `O=C(NC1(c2ccccc2)CC1)c1ccc(CN(Cc2ccccc2)S(=O)(=O)c2ccc(Cl)cc2)cc1`, the microsomal CLint in [1] was determined as 507 µL/min/mg; in data set [2], 211 µL/min/mg. Further, the solubility in data set [3] was below 10 µM. Further, the outcome in [4] was inactive.

Molecule `CC(C)(C)c1nc(CCN(Cc2ccc(-c3nnn[nH]3)cc2)S(=O)(=O)c2ccc(Cl)cc2)no1` came in with a solubility in data set [3] above 100 µM. Moreover, in data set [4], the outcome was inactive.

`O=S(=O)(c1ccc(Cl)cc1)N(Cc1ccc(-c2nnn[nH]2)cc1)Cc1ccccc1F` returned a solubility in [3] above 100 µM. For the same molecule, the result in [4] was inactive.

The molecule `N#Cc1ccc(S(=O)(=O)N(Cc2ccc(-c3nnn[nH]3)cc2)Cc2ccccc2F)cc1` had a microsomal CLint in data set [1] of 67 µL/min/mg. Further, the solubility in data set [3] was above 100 µM. For the same molecule, in [4], the outcome was inactive.

In data set [3], `COc1ccc(CN(Cc2ccc(-c3nnn[nH]3)cc2)S(=O)(=O)c2ccc(Cl)cc2)cc1` had a solubility above 100 µM. Moreover, the outcome in data set [4] was inactive.

In turn, `O=C(NCC1CC1)c1ccc(CN(Cc2ccccc2)S(=O)(=O)c2ccc(OC(F)(F)F)cc2)cc1` displayed a solubility in data set [3] below 10 µM. The outcome in data set [4] was inactive.

`COc1ccc(S(=O)(=O)N(Cc2ccccc2)Cc2ccc(C(=O)NCc3ccccc3)cc2)cc1`: the solubility in [3] is below 10 µM. Moreover, the outcome in data set [4] was inactive.

On to `O=C(NC1(c2ccccc2)CC1)c1ccc(CN(Cc2ccccn2)S(=O)(=O)c2ccc(Cl)cc2)cc1`, for which the intrinsic clearance (microsomal CLint) in [1] was determined as 1260 µL/min/mg; in data set [2], 257 µL/min/mg. The molecule also showed a solubility in [3] below 10 µM. Besides, the outcome in data set [4] was inactive.
